Test results reported in ChEMBL document CHEMBL1156302, “Discovery of a synthetic dual inhibitor of HIV and HCV infection based on a tetrabutoxy-calix[4]arene scaffold” (Bioorg Med Chem Lett, 2010).
Calls of active or inactive are those of the source. The rule behind the calls is not given here.

Assays:
[1] = system: CCRF-CEM; assay: Cytotoxicity against HCV infected human CEM cells; type: cell-based
[2] = system: Hepatitis C virus; assay: Antiviral activity against HCV infected in human CEM cells assessed as inhibition of viral replication; type: functional, organism-based, Hepacivirus hominis; conditions: CCRF-CEM
[3] = system: MT2; assay: Cytotoxicity against human MT2 cells; type: cell-based
Summary of the method: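 Cell toxicity was measured in MT-2 human T cells bearing HTLV-1 and expressed as ID50.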

[4] = system: Human immunodeficiency virus 1; assay: Antiviral activity against HIV1 infected in human MT2 cells; type: functional, organism-based; conditions: Human immunodeficiency virus 1, MT2
[5] = Inhibition of VEGF binding to VEGFR
[6] = Inhibition of PDGF binding to PDGFR
[7] = system: Human immunodeficiency virus 1; assay: Antiviral activity against HIV1 infected in human CEMx174 cells; type: functional, organism-based
[8] = system: Human alphaherpesvirus 1; assay: Antiviral activity against HSV1 assessed as inhibition of viral replication; type: functional, organism-based
[9] = system: Human alphaherpesvirus 2; assay: Antiviral activity against HSV2 assessed as inhibition of viral replication; type: functional, organism-based
[10] = system: Human immunodeficiency virus 1; assay: Antiviral activity against HIV1 infected in human TZM-bl cells; type: functional, organism-based
Summary of the method: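 Host cells were TZM-bl, a HeLa line carrying firefly luciferase driven by an HIV promoter.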

[11] = system: Hepatitis B virus; assay: Antiviral activity against HBV assessed as inhibition of viral replication; type: functional, organism-based

SMILES: O=C(O)c1cc2c(OCc3ccccc3)c(c1)Cc1cc(C(=O)O)cc(c1OCc1ccccc1)Cc1cc(C(=O)O)cc(c1OCc1ccccc1)Cc1cc(C(=O)O)cc(c1OCc1ccccc1)C2
- IC50 [1]: 50 µM
- IC50 [2]: > 50 µM
- IC50 [3]: > 50 µM
- IC50 [4]: 37.1 µM

SMILES: O=C(O)c1cc2c(O)c(c1)Cc1cc(C(=O)O)cc(c1O)Cc1cc(C(=O)O)cc(c1O)Cc1cc(C(=O)O)cc(c1O)C2
- IC50 [1]: > 50 µM
- IC50 [2]: > 50 µM
- IC50 [3]: > 50 µM
- IC50 [4]: > 50 µM

SMILES: O=C(O)c1cc(NC(=O)c2cc3c(O)c(c2)Cc2cc(C(=O)Nc4cc(C(=O)O)cc(C(=O)O)c4)cc(c2O)Cc2cc(C(=O)Nc4cc(C(=O)O)cc(C(=O)O)c4)cc(c2O)Cc2cc(C(=O)Nc4cc(C(=O)O)cc(C(=O)O)c4)cc(c2O)C3)cc(C(=O)O)c1
- IC50 [2]: > 50 µM
- IC50 [3]: > 50 µM
- IC50 [4]: 6.7 µM

SMILES: CCCCOc1c2cc(C(=O)Nc3cc(C(=O)O)cc(C(=O)NC4CCCCC4)c3)cc1Cc1cc(C(=O)Nc3cc(C(=O)O)cc(C(=O)NC4CCCCC4)c3)cc(c1OCCCC)Cc1cc(C(=O)Nc3cc(C(=O)O)cc(C(=O)NC4CCCCC4)c3)cc(c1OCCCC)Cc1cc(C(=O)Nc3cc(C(=O)O)cc(C(=O)NC4CCCCC4)c3)cc(c1OCCCC)C2
- IC50 [5]: > 10 µM
- IC50 [1]: > 50 µM
- IC50 [2]: 4.1 µM
- IC50 [6]: 0.29 µM
- IC50 [3]: > 50 µM
- IC50 [4]: > 50 µM

SMILES: CCCCOc1c2cc(C(=O)NCCN)cc1Cc1cc(C(=O)NCCN)cc(c1OCCCC)Cc1cc(C(=O)NCCN)cc(c1OCCCC)Cc1cc(C(=O)NCCN)cc(c1OCCCC)C2
- IC50 [1]: < 12.5 µM
- IC50 [2]: 5.7 µM
- IC50 [3]: 16 µM
- IC50 [4]: < 16 µM

SMILES: O=C(O)c1cc(NC(=O)c2cc3c(OCc4ccccc4)c(c2)Cc2cc(C(=O)Nc4cc(C(=O)O)cc(C(=O)O)c4)cc(c2OCc2ccccc2)Cc2cc(C(=O)Nc4cc(C(=O)O)cc(C(=O)O)c4)cc(c2OCc2ccccc2)Cc2cc(C(=O)Nc4cc(C(=O)O)cc(C(=O)O)c4)cc(c2OCc2ccccc2)C3)cc(C(=O)O)c1
- IC50 [1]: 0.46 µM
- IC50 [2]: 1.4 µM
- IC50 [3]: 18 µM
- IC50 [4]: 0.3 µM

SMILES: CCCCOc1c2cc(C(=O)N[C@@H](CCC(=O)O)C(=O)O)cc1Cc1cc(C(=O)N[C@@H](CCC(=O)O)C(=O)O)cc(c1OCCCC)Cc1cc(C(=O)N[C@H](CCC(=O)O)C(=O)O)cc(c1OCCCC)Cc1cc(C(=O)N[C@@H](CCC(=O)O)C(=O)O)cc(c1OCCCC)C2
- IC50 [1]: 100 µM
- IC50 [2]: 4.1 µM
- IC50 [3]: > 50 µM
- IC50 [4]: 2.4 µM

SMILES: CCCCOc1c2cc(C(=O)Nc3cc(C(=O)O)cc(C(=O)O)c3)cc1Cc1cc(C(=O)Nc3cc(C(=O)O)cc(C(=O)O)c3)cc(c1OCCCC)Cc1cc(C(=O)Nc3cc(C(=O)O)cc(C(=O)O)c3)cc(c1OCCCC)Cc1cc(C(=O)Nc3cc(C(=O)O)cc(C(=O)O)c3)cc(c1OCCCC)C2
- Activity [7]: Active
- IC50 [5]: 4.96 µM
- IC50 [1]: 50 µM
- Activity [8]: inactive
- IC50 [2]: 1.8 µM
- IC50 [6]: 2.62 µM
- Activity [9]: inactive
- Activity [10]: Active
- IC50 [3]: > 50 µM
- Activity [11]: inactive
- IC50 [4]: 0.36 µM

SMILES: CCCCOc1c2cc(C(=O)Nc3cc(C(=O)O)cc(C(=O)OCc4ccccc4)c3)cc1Cc1cc(C(=O)Nc3cc(C(=O)O)cc(C(=O)OCc4ccccc4)c3)cc(c1OCCCC)Cc1cc(C(=O)Nc3cc(C(=O)O)cc(C(=O)OCc4ccccc4)c3)cc(c1OCCCC)Cc1cc(C(=O)Nc3cc(C(=O)O)cc(C(=O)OCc4ccccc4)c3)cc(c1OCCCC)C2
- IC50 [5]: 0.48 µM
- IC50 [1]: 12.5 µM
- IC50 [2]: 25.6 µM
- IC50 [6]: 0.19 µM
- IC50 [3]: > 50 µM
- IC50 [4]: > 50 µM

SMILES: CCCCOc1c2cc(C(=O)O)cc1Cc1cc(C(=O)O)cc(c1OCCCC)Cc1cc(C(=O)O)cc(c1OCCCC)Cc1cc(C(=O)O)cc(c1OCCCC)C2
- IC50 [2]: 30.1 µM
- IC50 [3]: 13 µM
- IC50 [4]: 2.9 µM
